Sampled rows, rich in hits. Any-hit rate of the full collection: about 3.9%.
XBP1 UPR activ – activators of adaptive XBP1 UPR arm, primary screen, cell-based, CHO-XBP1 luciferase reporter, luminescence, uHTS; IRE1-XBP1 UPR activation; percent of tunicamycin response, DMSO as zero; activation, % at 20 µM; 0.33% of 330,000 active; AID 463104, 2010;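 active = versus positive control, 20 µM dose yields 30% or more activation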;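 also: 100% = tunicamycin at 10 µg/mL and 0% = DMSO only wells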
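Assay system: IRE1-XBP1 luciferase reporter CHO line. Input: 1000 cells/well. Buffer or medium: F12 with 10% serum. Doses: 20 µM, 1% DMSO. Times: overnight seeding at 37 °C, 6 h compound treatment at 37 °C. Technique: Steady-Glo luciferase glow luminescence, 10 min after reagent addition.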
Jurkat NFkB inh – inhibitors of induced NF-kB luciferase reporter, primary screen, TCR NF-kB activation inhibitor project, cell-based, luminescence, uHTS | Jurkat, PMA/ionomycin-induced NF-kB luciferase reporter | inhibition, % at 4 µM | 0.53% of 330,000 active | AID 435003, 2010; in the data active = inhibition above about 50%
CHOP inh – inhibitors of CHOP promoter induction, primary screen, cell-based, unfolded protein response, luciferase reporter | CHO-K1 CHOP-promoter luciferase, tunicamycin-induced, 15-18 h | inhibition, % at 10 µM | 3.8% of 220,000 active | AID 2732, 2010;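 active = compounds that reduced the stress-induced luciferase reporter signal by more than about 70% of percent inhibition, limit read from the data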;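 also: 0% = tunicamycin plus vehicle and 100% = wells without tunicamycin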
697 NFkB inh – inhibitors of PMA/ionomycin-induced NF-kB reporter, 697 cells, primary screen, B-cell NF-kB inhibitor project, cell-based, luminescence, uHTS; AID 435022, 2010; 697 B-cell NF-kB luciferase reporter, 16 h; 0.33% of 330,000 active; inhibition, % at 4 µM; in the data active = inhibition above about 35%
CHOP UPR activ – activators of apoptotic CHOP UPR arm, primary screen, cell-based, CHO-CHOP luciferase reporter, luminescence, uHTS; 0.34% of 330,000 active; activation, % at 10 µM; UPR activation; percent of tunicamycin response over DMSO baseline;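 active = at 10 µM dose, activation of 40% or more, normalized to positive control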;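 also: 100% = tunicamycin at 10 µg/mL and 0% = DMSO alone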
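System: CHO-CHOP luciferase reporter cell line; amount: 500 cells/well; buffer or medium: F12 medium containing 10% fetal bovine serum; incubation: 6 h compound exposure at 37 °C after overnight seeding; measured by: luciferase luminescence after 10 min with Steady-Glo reagent; evaluation: % reporter activation, DMSO baseline versus tunicamycin full activation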
Gli-Sufu antag – Gli-Sufu pathway antagonists, primary screen, luciferase luminescence, Sufu-KO-LIGHT cells, uHTS. Sufu-KO-LIGHT fibroblasts, Gli luciferase reporter luminescence. inhibition, % at 5 µM. 0.74% of 340,000 active;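 active = inhibition above about 55%, limit read from the data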;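 also: 0% = DMSO-treated cells and 100% = wells with medium but no cells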
CHOP confirm – retest of CHOP induction inhibitors, confirmation, cell-based | shares compounds with CHOP inh | CHO-CHOP promoter luciferase reporter, tunicamycin-induced, luminescence | inhibition, % at 10 µM | 45% of 2,100 active;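 active = mean of three repeat readings of reporter signal inhibition above a set limit, cut at about 70% in these data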;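 also: 0% = tunicamycin plus vehicle and 100% = wells lacking tunicamycin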
Numbers without * were called inactive.

For CC(=O)c1sc(NC(=O)CCN2C(=O)c3ccccc3C2=O)nc1C the results were XBP1 UPR activ -5, Jurkat NFkB inh -2, 697 NFkB inh 11, CHOP UPR activ 3 and Gli-Sufu antag -10.
Screening CN(C)S(=O)(=O)N1CCN(CC(O)COc2ccc(-c3ccccc3)cc2)CC1 (configuration not stated) returned XBP1 UPR activ -7, Jurkat NFkB inh 5, 697 NFkB inh -3, CHOP UPR activ 0 and Gli-Sufu antag 9.
O=c1cc(-c2c(F)c(F)c(F)c(F)c2F)oc2c(F)c(F)c(F)c(F)c12 was read as XBP1 UPR activ -5, Jurkat NFkB inh 15, CHOP inh 109*, 697 NFkB inh -23, CHOP UPR activ -9 and CHOP confirm 124*.
`O=C(OCC(=O)N1CCCC1=O)c1cc2ccccc2o1` gave XBP1 UPR activ 2, Jurkat NFkB inh -17, 697 NFkB inh -22, CHOP UPR activ -1 and Gli-Sufu antag 0.
For CC1CCCCC1NC(=O)CN1C(=O)NC(C)(c2cccc(Br)c2)C1=O (configuration not stated) the results were XBP1 UPR activ 0, Jurkat NFkB inh 5, 697 NFkB inh 12, CHOP UPR activ 2 and Gli-Sufu antag -9.
`COCCn1c(=NC(=O)CCS(=O)(=O)c2ccccc2)sc2cc(F)ccc21` gave XBP1 UPR activ -1, Jurkat NFkB inh 7, 697 NFkB inh -31, CHOP UPR activ -1 and Gli-Sufu antag 8.
For CCN1C(=NCCOC)N[C@@H](CCc2ccccc2)[C@H](C(=O)OC)[C@H]1C the results were XBP1 UPR activ 0, Jurkat NFkB inh -3, 697 NFkB inh -14, CHOP UPR activ -1 and Gli-Sufu antag 10.
For O=C1CC(C(=O)Nc2ccc(Cl)c(Cl)c2)S/C(=N\N=C\c2ccco2)N1 (configuration not stated) the results were XBP1 UPR activ 2, Jurkat NFkB inh 2, CHOP inh 100*, 697 NFkB inh 9, CHOP UPR activ 2, Gli-Sufu antag -5 and CHOP confirm 23.
CCCNC(=O)c1nnsc1S(=O)(=O)c1ccc(Cl)cc1 was read as XBP1 UPR activ -9, Jurkat NFkB inh 29, CHOP inh 108*, 697 NFkB inh -8, CHOP UPR activ -5, Gli-Sufu antag 4 and CHOP confirm 141*.
COC(=O)c1ccc(C(=O)N2CCCC(N3CCN(c4ccc(F)cc4)CC3)C2)nc1 (configuration not stated) was read as XBP1 UPR activ -3, Jurkat NFkB inh 8, 697 NFkB inh -36, CHOP UPR activ 0 and Gli-Sufu antag -5.
CC(C)(C)c1cc(C(c2cccnc2)N2CCN(CCO)CC2)cc(C(C)(C)C)c1O (configuration not stated) was read as XBP1 UPR activ -9, Jurkat NFkB inh -12, CHOP inh 110*, 697 NFkB inh -23, CHOP UPR activ -9, Gli-Sufu antag 0 and CHOP confirm -60.
CN(Cc1ccc(Cl)cc1Cl)C(=O)CNC(=O)c1ccc2c(c1)OCO2 was read as XBP1 UPR activ -2, Jurkat NFkB inh -7, 697 NFkB inh 10, CHOP UPR activ 1 and Gli-Sufu antag -10.
Screening CC(C)(C)n1nnnc1CN(Cc1ccc(F)cc1)Cc1ccco1 returned XBP1 UPR activ -1, Jurkat NFkB inh -2, CHOP inh 101*, 697 NFkB inh 7, CHOP UPR activ -1, Gli-Sufu antag -1 and CHOP confirm 62.
For COc1cc2c(cc1OC)C(c1ccccc1)N(C(=O)CCl)CC2 (configuration not stated) the results were XBP1 UPR activ -7, Jurkat NFkB inh 29, CHOP inh 111*, 697 NFkB inh -27, CHOP UPR activ -3, Gli-Sufu antag 9 and CHOP confirm 117*.
Screening CCCCCCCCNC(C)C(O)c1ccc(SC(C)C)cc1 (configuration not stated) returned XBP1 UPR activ -4, Jurkat NFkB inh 9, CHOP inh 108*, 697 NFkB inh 3, CHOP UPR activ 5, Gli-Sufu antag 22 and CHOP confirm 128*.
Screening Cc1nn(C)c(C)c1NC(=O)CSc1nc(C2CC2)nc2c1cnn2-c1ccccc1 returned XBP1 UPR activ 1, Jurkat NFkB inh 13, CHOP inh 102*, 697 NFkB inh -18, CHOP UPR activ 1, Gli-Sufu antag 20 and CHOP confirm 30.
CCCCn1c(NS(=O)(=O)c2ccccc2)c(S(=O)(=O)c2ccc(C)cc2)c2nc3ccccc3nc21 was read as CHOP inh 99*, Gli-Sufu antag 11 and CHOP confirm 76*.
Screening O=C(N/N=C/c1cccc([N+](=O)[O-])c1)c1cccc2cc[nH]c12 returned XBP1 UPR activ -2, Jurkat NFkB inh -7, CHOP inh 101*, 697 NFkB inh 14, CHOP UPR activ 2, Gli-Sufu antag 3 and CHOP confirm -14.
`COc1ccc(-c2cc(C3CCN(Cc4cccc(C(F)(F)F)c4)CC3)[nH]n2)cc1` gave XBP1 UPR activ -1, Jurkat NFkB inh 2, CHOP inh 106*, 697 NFkB inh -28, CHOP UPR activ -4, Gli-Sufu antag 41 and CHOP confirm 104*.
`COc1ccc(S(=O)(=O)N2CCC(C(N)=O)(N3CCCCC3)CC2)cc1` gave XBP1 UPR activ -1, Jurkat NFkB inh -8, CHOP inh 45, 697 NFkB inh 4, CHOP UPR activ -2 and Gli-Sufu antag 1.
`CC(C)c1nc(NCc2ccccc2)c(C#N)c2c1CCCC2` gave XBP1 UPR activ 4, Jurkat NFkB inh -17, CHOP inh -4, 697 NFkB inh 6, CHOP UPR activ 2 and Gli-Sufu antag -1.
Screening COCCn1c(=NC(=O)/C=C/c2cccs2)sc2cc(NC(C)=O)ccc21 returned XBP1 UPR activ -2, Jurkat NFkB inh 0, CHOP inh 105*, 697 NFkB inh 12, CHOP UPR activ 2, Gli-Sufu antag -4 and CHOP confirm 79*.
For CCOc1cccc2cc(C(=O)NCc3ccc(Cl)cc3)c(=N)oc12 the results were XBP1 UPR activ -1, Jurkat NFkB inh -20, 697 NFkB inh -36, CHOP UPR activ 2 and Gli-Sufu antag 28.
`Brc1ccc(CSc2nnc(Cc3c[nH]c4ccccc34)o2)cc1` gave XBP1 UPR activ -1, Jurkat NFkB inh 5, CHOP inh 103*, 697 NFkB inh 16, CHOP UPR activ -1, Gli-Sufu antag -2 and CHOP confirm 12.
`O=S(=O)(NC1CC1)c1ccc(S(=O)(=O)N2CCCC3(CCCCC3)C2)cc1` gave XBP1 UPR activ 17, Jurkat NFkB inh 3, CHOP inh 97*, 697 NFkB inh -15, CHOP UPR activ 5, Gli-Sufu antag 9 and CHOP confirm 98*.
